Test results taken from ChEMBL document CHEMBL4177770, “Discovery of MK-6169, a Potent Pan-Genotype Hepatitis C Virus NS5A Inhibitor with Optimized Activity against Common Resistance-Associated Substitutions” (J Med Chem, 2018).

What was measured:
[1] = molecular target: T1, Nonstructural protein 5A (Hepatitis C virus) (UniProt Q5L478); test: Inhibition of NS5A L30H mutant in HCV genotype 4a infected in HuH7 replicon cells assessed as decrease in viral replication after 3 days by RT-PCR method; format: cell-based; details: Hepatitis C virus subtype 4a
T1 sequence (whole entry): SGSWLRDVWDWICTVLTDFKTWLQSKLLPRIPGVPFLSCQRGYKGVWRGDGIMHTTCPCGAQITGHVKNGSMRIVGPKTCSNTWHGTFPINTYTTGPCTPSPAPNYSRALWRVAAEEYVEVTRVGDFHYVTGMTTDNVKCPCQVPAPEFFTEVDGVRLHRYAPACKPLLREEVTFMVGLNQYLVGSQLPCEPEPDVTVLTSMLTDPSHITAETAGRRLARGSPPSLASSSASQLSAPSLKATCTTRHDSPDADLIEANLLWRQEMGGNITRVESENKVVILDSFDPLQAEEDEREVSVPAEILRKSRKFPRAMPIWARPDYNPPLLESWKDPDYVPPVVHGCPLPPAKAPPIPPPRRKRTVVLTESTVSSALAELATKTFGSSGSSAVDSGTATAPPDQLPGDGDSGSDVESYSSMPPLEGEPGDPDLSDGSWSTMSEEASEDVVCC

[2] = system: Hepatitis C virus subtype 1a; test: Resistance ratio of EC90 for NS5A M28T mutant in HCV genotype 1a infected in HuH7 replicon cells to EC90 for NS5A in HCV genotype 1a infected in HuH7 replicon cells; format: cell-based
[3] = Resistance ratio of EC90 for NS5A L28M/Y93H double mutant in HCV genotype 1b infected in HuH7 replicon cells to EC90 for NS5A in HCV genotype 1a infected in HuH7 replicon cells; format: cell-based
[4] = molecular target: T1, Nonstructural protein 5A (Hepatitis C virus); test: Inhibition of NS5A A146S mutant in HCV genotype 2b infected in HuH7 replicon cells assessed as decrease in viral replication after 3 days by RT-PCR method; format: cell-based; details: Hepatitis C virus subtype 2b
[5] = Resistance ratio of EC90 for NS5A F28Y mutant in HCV genotype 2a infected in HuH7 replicon cells to EC90 for NS5A in HCV genotype 1a infected in HuH7 replicon cells; format: cell-based
[6] = MRT in Wistar Han rat at 300 mg/kg, po by LC/MS method; format: ADME, organism-based; details: in vivo
Procedure, shortened: (§1)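 Single rising oral dose study in fed male Wistar Han rats, dosed PO in 10% TWEEN at the indicated doses. Plasma was obtained by centrifuging the blood, and compound levels were determined by LC/MS.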

[7] = system: Hepatitis C virus subtype 1a; test: Resistance ratio of EC90 for NS5A Q30R mutant in HCV genotype 1a infected in HuH7 replicon cells to EC90 for NS5A in HCV genotype 1a infected in HuH7 replicon cells; format: cell-based
[8] = molecular target: T1, Nonstructural protein 5A (Hepatitis C virus); test: Inhibition of NS5A M28K mutant in HCV genotype 1a infected in HuH7 replicon cells assessed as decrease in viral replication after 3 days by RT-PCR method; format: cell-based; details: Hepatitis C virus subtype 1a
[9] = Resistance ratio of EC90 for NS5A L31F mutant in HCV genotype 3a infected in HuH7 replicon cells to EC90 for NS5A in HCV genotype 1a infected in HuH7 replicon cells; format: cell-based
[10] = Resistance ratio of EC90 for NS5A F28L mutant in HCV genotype 2a infected in HuH7 replicon cells to EC90 for NS5A in HCV genotype 1a infected in HuH7 replicon cells; format: cell-based
[11] = molecular target: T1, Nonstructural protein 5A (Hepatitis C virus); test: Inhibition of NS5A K24R mutant in HCV genotype 1a infected in HuH7 replicon cells assessed as decrease in viral replication after 3 days by RT-PCR method; format: cell-based; details: Hepatitis C virus subtype 1a
[12] = MRT in Wistar Han rat at 100 mg/kg, po by LC/MS method; format: ADME, organism-based; details: in vivo; procedure, shortened: as §1
[13] = Resistance ratio of EC90 for NS5A in HCV genotype 2a infected in HuH7 replicon cells to EC90 for NS5A in HCV genotype 1a infected in HuH7 replicon cells; format: cell-based
[14] = molecular target: T1, Nonstructural protein 5A (Hepatitis C virus); test: Inhibition of NS5A M31V mutant in HCV genotype 2b infected in HuH7 replicon cells assessed as decrease in viral replication after 3 days by RT-PCR method; format: cell-based; details: Hepatitis C virus subtype 2b
[15] = Drug level in Wistar Han rat at 10 mg/kg, po measured at 24 hrs by LC/MS method; format: ADME, organism-based; details: in vivo, read-out: Drug uptake
Procedure, shortened: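 Male Wistar Han rats, two per dosing group, dosed orally at 10 mg/kg in 10% TWEEN. Plasma was separated from collected blood by centrifugation and analysed by LC/MS.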

[16] = Half life in Wistar Han rat at 2 mg/kg, iv by LC/MS method; format: ADME, organism-based; details: in vivo
Procedure, shortened: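 Male Wistar Han rats, two per group, dosed IV at 2 mg/kg in 60% PEG200. Plasma was obtained by centrifuging the blood, and compound concentrations were measured by LC/MS.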

[17] = molecular target: T1, Nonstructural protein 5A (Hepatitis C virus); test: Inhibition of NS5A L31I mutant in HCV genotype 1b infected in HuH7 replicon cells assessed as decrease in viral replication after 3 days by RT-PCR method; format: cell-based; details: Hepatitis C virus subtype 1b
[18] = molecular target: T1, Nonstructural protein 5A (Hepatitis C virus); test: Inhibition of NS5A A92T mutant in HCV genotype 1b infected in HuH7 replicon cells assessed as decrease in viral replication after 3 days by RT-PCR method; format: cell-based; details: Hepatitis C virus subtype 1b
[19] = system: NS3 (Hepatitis C virus), A3EZJ3 [R155K,V36M]; test: Inhibition of NS3 R155K/V36M double mutant in HCV genotype 1a infected in HuH7 replicon cells assessed as decrease in viral replication after 3 days by RT-PCR method; format: cell-based; details: Hepatitis C virus subtype 1a
[20] = system: Hepatitis C virus subtype 1a; test: Resistance ratio of EC90 for NS5A R81W mutant in HCV genotype 1a infected in HuH7 replicon cells to EC90 for NS5A in HCV genotype 1a infected in HuH7 replicon cells; format: cell-based
[21] = Resistance ratio of EC90 for NS5A A146S mutant in HCV genotype 2b infected in HuH7 replicon cells to EC90 for NS5A in HCV genotype 1a infected in HuH7 replicon cells; format: cell-based
[22] = molecular target: T1, Nonstructural protein 5A (Hepatitis C virus); test: Inhibition of NS5A L31V mutant in HCV genotype 1a infected in HuH7 replicon cells assessed as decrease in viral replication after 3 days by RT-PCR method; format: cell-based; details: Hepatitis C virus subtype 1a
[23] = molecular target: T1, Nonstructural protein 5A (Hepatitis C virus); test: Inhibition of NS5A L31M mutant in HCV genotype 2b infected in HuH7 replicon cells assessed as decrease in viral replication after 3 days by RT-PCR method; format: cell-based; details: Hepatitis C virus subtype 2b
[24] = molecular target: T1, Nonstructural protein 5A (Hepatitis C virus); test: Inhibition of NS5A L31V mutant in HCV genotype 4a infected in HuH7 replicon cells assessed as decrease in viral replication after 3 days by RT-PCR method; format: cell-based; details: Hepatitis C virus subtype 4a
[25] = molecular target: T1, Nonstructural protein 5A (Hepatitis C virus); test: Inhibition of NS5A L31M mutant in HCV genotype 1b infected in HuH7 replicon cells assessed as decrease in viral replication after 3 days by RT-PCR method; format: cell-based; details: Hepatitis C virus subtype 1b
[26] = Half life in Beagle dog at 1 mg/kg, iv by LC/MS method; format: ADME, organism-based, Canis lupus familiaris; details: in vivo
Procedure, shortened: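 Beagle dogs, two animals per group, dosed IV at 1 mg/kg in 60% PEG200. Plasma was prepared from collected blood by centrifugation, and compound was quantified by LC/MS.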

[27] = Resistance ratio of EC90 for NS5A L31M mutant in HCV genotype 2a infected in HuH7 replicon cells to EC90 for NS5A in HCV genotype 1a infected in HuH7 replicon cells; format: cell-based

Compound: COC(=O)N[C@H](C(=O)N1CCC[C@H]1c1ncc(-c2cc(F)c3c(c2)O[C@@H](c2ccc(C4CC4)s2)n2c-3cc3cc(-c4cnc([C@@H]5CCCN5C(=O)[C@@H](NC(=O)OC)[C@@H]5CCOC(C)(C)C5)[nH]4)ccc32)[nH]1)C(C)C
- EC90 [1]: 72 pM
- Ratio [2]: < 1
- Ratio [3]: 15
- EC90 [4]: 3.4 pM
- Ratio [5]: 16
- MRT [6]: 10.7 h
- Ratio [7]: 28
- EC90 [8]: 420 pM
- Ratio [9]: 69
- Ratio [10]: < 1
- EC90 [11]: 0.34 pM
- MRT [12]: 12.4 h
- Ratio [13]: < 1
- EC90 [14]: 19 pM
- concentration at 24 h [15]: 3 to 11 nM
- half-life [16]: 5.4 h
- EC90 [17]: 21 pM
- EC90 [18]: 3.9 pM
- EC90 [19]: 2.5 pM
- Ratio [20]: < 1
- Ratio [21]: 1
- EC90 [22]: 4.3 pM
- EC90 [23]: 18 pM
- EC90 [24]: 7.7 pM
- EC90 [25]: 1.6 pM
- half-life [26]: 5.8 h
- Ratio [27]: 6
